Published values of several laboratories.
Read-out: cell growth or viability

COc1ccc(NC(=O)Nc2cccc(-c3cn(Cc4ccc(Br)cc4)nn3)c2)cc1 has an IC50 of 15.9 µM (Huh-7; CCK-8; 72 h).
O=[N+]([O-])c1cc(I)c(O)c(C=NNc2ccccc2)c1 gave an IC50 of 17 µM (HEK-293T; MTT; 24 h).
For O=c1[nH]cc(F)c(=O)[nH]1, the IC50 was 17.2 µM (Huh-7; CCK-8; 72 h).
O=C(Nc1ccc(Cl)cc1)Nc1cccc(-c2cn(Cc3cccc(Cl)c3)nn2)c1 has an IC50 of 15.1 µM (Huh-7; CCK-8; 72 h).
O=[N+]([O-])c1cc(Br)c(O)c(C=NNc2ccc(Br)cc2)c1 gave an IC50 of 12.3 µM (HEK-293T; MTT; 24 h).
The IC50 of O=C(Nc1cccc(-c2cn(Cc3ccc(Cl)cc3)nn2)c1)Nc1ccccc1Br is reported as 13.5 µM (Huh-7; CCK-8; 72 h).
The IC50 of C=CCn1c(=O)c2cnc(Nc3ccc(N4CCN(C)CC4)cc3)nc2n1-c1ccc2c(n1)[C@@](O)(CC)CC2 is reported as 1.52 µM (KURAMOCHI; ATP luminescence; 72 h).
c1ccc(-c2noc(-c3nn(Cc4ccc5ccccc5c4)c4ccccc34)n2)cc1 gave an IC50 of 115 µM (HepG2; 48 h).
With O=C(Nc1ccc(Cl)cc1)Nc1cccc(-c2cn(Cc3cccc(Br)c3)nn2)c1 the IC50 was 32.3 µM (Huh-7; CCK-8; 72 h).
The IC50 of Cc1cnc(CNC(=O)c2c(=O)c3ccc(N4CCCN(C)CC4)nc3n3c2sc2ccccc23)cn1 is reported as 2.49 µM (THLE3; imaging; 72 h).
O=[N+]([O-])c1ccc(O)c(C=NNc2ccc(C(F)(F)F)cc2)c1 gave an IC50 of 17 µM (HEK-293T; MTT; 24 h).
With CN1CCC(NC2CCc3[nH]c4c(C(N)=O)ccc(-c5ccccc5Cl)c4c3C2)CC1 (stereo not shown) the IC50 was 0.0114 µM (Ramos; 96 h).
With COc1ccc(NC(=O)Nc2ccc(-c3cn(Cc4ccc(C)cc4)nn3)cc2)cc1 the IC50 was greater than 50 µM (Huh-7; CCK-8; 72 h).
The IC50 of O=[N+]([O-])c1cc(Br)c(O)c(C=NNc2ccc(C(F)(F)F)cc2)c1 is reported as 18 µM (HEK-293T; MTT; 24 h).
The IC50 of COc1ccc(NC(=O)Nc2ccc(-c3cn(Cc4ccc(Br)cc4)nn3)cc2)cc1 is reported as greater than 50 µM (Huh-7; CCK-8; 72 h).
With Cc1nc(Nc2ncc(C(=O)Nc3c(C)cccc3Cl)s2)cc(N2CC[C@H](O)C2)n1 the IC50 was greater than 10 µM (Ramos; ATP luminescence; 72 h).
